≈ marks a conversion by molar mass, not a printed value. Each block holds one compound with its values, some of them ahead of it.
Columns and labels:
[1] = target: T1, Corticotropin-releasing factor receptor 1 (Rattus norvegicus, UniProt P35353); assay: Displacement of [125]oCRF from rat cortex CRF1 receptor
T1 sequence (P35353 whole entry): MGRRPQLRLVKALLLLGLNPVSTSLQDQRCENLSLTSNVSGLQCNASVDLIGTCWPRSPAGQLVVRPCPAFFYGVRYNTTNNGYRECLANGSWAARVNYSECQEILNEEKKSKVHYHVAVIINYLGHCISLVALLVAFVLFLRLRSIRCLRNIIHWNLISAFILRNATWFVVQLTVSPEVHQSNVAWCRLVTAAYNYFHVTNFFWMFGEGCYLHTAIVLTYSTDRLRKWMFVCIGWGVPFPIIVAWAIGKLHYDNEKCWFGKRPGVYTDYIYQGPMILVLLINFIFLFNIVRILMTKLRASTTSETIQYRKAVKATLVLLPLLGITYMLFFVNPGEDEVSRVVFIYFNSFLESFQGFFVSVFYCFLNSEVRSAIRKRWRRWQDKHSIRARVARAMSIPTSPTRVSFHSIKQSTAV
Method in brief: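 Rat cortex binding used ¹²⁵I-ovine-CRF as radioligand. pIC50 ± SEM and IC50 are geometric means of at least three experimental runs.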

Rattus norvegicus [2] = assay: Ex vivo displacement of [125]oCRF from CRF1 receptor in rat cortex at 3.2 mg/kg, sc; type: functional; conditions: route subcutaneous
Method in brief: (§1)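 Rats received 3.2 mg/kg p.o. or s.c. per line, and cortex and pituitary binding of ¹²⁵I-oCRF was measured 1 h later by one of two methods. Homogenate method: 25 mg wet tissue/mL in PIPES pH 7.0 buffer, 40 pM ligand, 2 h at room temperature, centrifuged, filtered, scintillation counted. Autoradiographic method: male Sprague-Dawley rats (N = 4), 16 µm sections, 60 pM ligand, 1 h at room temperature. Nonspecific binding was set with 1 µM rat/human CRF. Percent inhibition is mean ± SD.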

Rattus norvegicus [3] = assay: Ex vivo displacement of [125]oCRF from CRF1 receptor in rat pituitary at 3.2 mg/kg, sc; type: functional; conditions: route subcutaneous; method in brief: as §1
[4] = Dissociation constant, pKa of the compound; type: physicochemical
Method in brief: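 UV spectrophotometric pKa determination, with the value extrapolated to 0% organic solvent.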

[5] = Solubility of the compound; type: physicochemical
Method in brief: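 Kinetic water solubility was measured in an in-house high-throughput assay.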

[6] = target: T1, Corticotropin-releasing factor receptor 1; assay: Antagonist activity at rat cortex CRF1 receptor assessed as inhibition of CRF-stimulated adenylate cyclase activity; type: functional, tissue-based
[7] = target: T2, Corticotropin-releasing factor receptor 1 (Homo sapiens, UniProt P34998); assay: Antagonist activity at human CRF1 receptor endogenously expressed in human IMR32 cells; type: functional, cell-based, IMR-32
T2 sequence (P34998 whole entry): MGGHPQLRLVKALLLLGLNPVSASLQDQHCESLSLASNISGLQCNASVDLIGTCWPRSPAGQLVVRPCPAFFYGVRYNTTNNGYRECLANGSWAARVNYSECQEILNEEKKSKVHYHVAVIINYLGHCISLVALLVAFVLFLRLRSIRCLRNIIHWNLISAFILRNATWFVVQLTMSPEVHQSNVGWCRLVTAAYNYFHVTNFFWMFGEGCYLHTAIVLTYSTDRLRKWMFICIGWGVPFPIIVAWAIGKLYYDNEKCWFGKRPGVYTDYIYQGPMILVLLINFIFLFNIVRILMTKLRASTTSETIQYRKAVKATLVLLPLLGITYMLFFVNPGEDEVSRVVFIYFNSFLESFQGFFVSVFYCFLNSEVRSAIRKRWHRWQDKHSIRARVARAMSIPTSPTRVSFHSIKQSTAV

Rattus norvegicus [8] = assay: Ex vivo displacement of [125]oCRF from CRF1 receptor in rat cortex at 3.2 mg/kg, po; type: functional; method in brief: as §1
Rattus norvegicus [9] = assay: Ex vivo displacement of [125]oCRF from CRF1 receptor in rat pituitary at 3.2 mg/kg, po; type: functional; method in brief: as §1
Rattus norvegicus [10] = assay: Attenuation of HPA axis activation in po dosed rat assessed as blockade of oCRF-induced elevation of plasma ACTH; type: functional
Method in brief: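 Rats were dosed orally, then challenged with exogenous oCRF at 4 µg/kg i.v., and plasma ACTH was measured. The MED was judged against CRF alone by one-way ANOVA with Dunnett's post hoc test (N = 12). ID50 (p.o.) was calculated with a confidence interval.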

[11] = Solubility at pH 7; type: physicochemical; conditions: buffer
[12] = Solubility at pH 2; type: physicochemical; conditions: buffer
[13] = target: Corticotropin-releasing factor receptor 1 (Rattus norvegicus) (UniProt P35353); assay: Inhibition of CRF1 receptor

SMILES: CCC(CC)Oc1cc(C)nc(Oc2c(C)cc(OC)cc2C)c1C
IC50 [1]: 2 nM | inhibition in vivo at 3.2 mg/kg (Rattus norvegicus [8]): 75% | inhibition in vivo at 3.2 mg/kg (Rattus norvegicus [9]): 55%

SMILES: CCC(CC)Oc1cc(C)nc(Oc2c(C)cc(C)cc2C)c1C(=O)O
IC50 [1]: > 10000 nM

SMILES: CCc1c(OC(CC)CC)cc(C)nc1Oc1c(C)cc(C)cc1C
IC50 [1]: 9.1 nM | inhibition in vivo at 3.2 mg/kg (Rattus norvegicus [2]): 57% | inhibition in vivo at 3.2 mg/kg (Rattus norvegicus [3]): 66%

SMILES: CCC(CC)Oc1cc(C)nc(Oc2c(C)cc(C(C)(C)O)cc2C)c1C
IC50 [1]: 40 nM

SMILES: CCC(CC)Oc1cc(C)nc(Oc2c(C)cc(Cl)cc2C)c1C
IC50 [1]: 5.5 nM | inhibition in vivo at 3.2 mg/kg (Rattus norvegicus [8]): 66% | inhibition in vivo at 3.2 mg/kg (Rattus norvegicus [9]): 76%

SMILES: CCC(CC)Oc1cc(C)nc(Oc2c(C)cc(O)cc2C)c1C
IC50 [1]: 1400 nM

SMILES: CCC(CC)Oc1cc(C)nc(Oc2c(C)cccc2C)c1C
IC50 [1]: 110 nM

SMILES: CCc1c(C)nc(Oc2c(C)cc(C)cc2C)c(C)c1OC(CC)CC
IC50 [1]: > 10000 nM

SMILES: CCC(CC)Oc1nc(C)cc(Oc2c(C)cc(C)cc2C)c1C
IC50 [13]: 3400 nM

SMILES: CCC(CC)Oc1cc(C)nc(Oc2c(C)cc(CO)cc2C)c1C
IC50 [1]: 61 nM | inhibition in vivo at 3.2 mg/kg (Rattus norvegicus [8]): 42% | inhibition in vivo at 3.2 mg/kg (Rattus norvegicus [9]): -20%

SMILES: CCC(CC)Oc1cc(C)nc(Oc2c(C)cc(OC(C)C)cc2C)c1C
IC50 [1]: 110 nM

SMILES: CCC(CC)Oc1cc(C)nc(Oc2c(C)cc(F)cc2C)c1C
IC50 [1]: 32 nM

SMILES: CCC(CC)Oc1cc(C)nc(Oc2c(C)cc(C)cc2C)c1[N+](=O)[O-]
IC50 [1]: 15 nM | inhibition in vivo at 3.2 mg/kg (Rattus norvegicus [2]): 59% | inhibition in vivo at 3.2 mg/kg (Rattus norvegicus [3]): 35%

SMILES: CCC(COC)Oc1cc(C)nc(Oc2c(C)cc(C)cc2C)c1C (stereo unspecified)
IC50 [1]: 11 nM | inhibition in vivo at 3.2 mg/kg (Rattus norvegicus [2]): 75% | inhibition in vivo at 3.2 mg/kg (Rattus norvegicus [3]): 49%

SMILES: CCC(CC)Oc1cc(C)nc(Oc2c(C)cc(COC)cc2C)c1C
IC50 [1]: 3.2 nM | inhibition in vivo at 3.2 mg/kg (Rattus norvegicus [8]): 57% | inhibition in vivo at 3.2 mg/kg (Rattus norvegicus [9]): 12%

SMILES: C/C=C(\CC)Oc1cc(C)nc(Oc2c(C)cc(C)cc2C)c1C (mixture of isomers)
IC50 [1]: 16 nM | inhibition in vivo at 3.2 mg/kg (Rattus norvegicus [2]): 75% | inhibition in vivo at 3.2 mg/kg (Rattus norvegicus [3]): 55%

Second part, led by results:

IC50 [1]: 28 nM
SMILES: CCC(C)Oc1cc(C)nc(Oc2c(C)cc(C)cc2C)c1C (stereo unspecified)
inhibition in vivo at 3.2 mg/kg (Rattus norvegicus [2]): 74% | inhibition in vivo at 3.2 mg/kg (Rattus norvegicus [3]): 42%

IC50 [1]: 40 nM
SMILES: CCC(CC)Oc1cc(C)nc(Oc2c(C)cc(C=O)cc2C)c1C

IC50 [1]: 6.8 nM | pKa [4]: 3.5 | solubility [5]: < 1 µg/mL | Ki [6]: 7.6 nM | Ki [7]: 8.5 nM | solubility [11]: 0.2 µg/mL (≈ 0.611 µM) | solubility [12]: 3 µg/mL (≈ 9.16 µM) | IC50 [13]: 6.8 nM
SMILES: CCC(CC)Oc1cc(C)nc(Oc2c(C)cc(C)cc2C)c1C
inhibition in vivo at 3.2 mg/kg (Rattus norvegicus [8]): 75% | inhibition in vivo at 3.2 mg/kg (Rattus norvegicus [9]): 72% | ED50 (Rattus norvegicus [10]; read-out: ID50 (the source's name)): 35 mg/kg | minimal effective dose (Rattus norvegicus [10]; read-out: MED): 10 mg/kg

IC50 [1]: 12 nM
SMILES: CCC(CC)Oc1cc(C)nc(Oc2c(C)cc(C)cc2C)c1N
inhibition in vivo at 3.2 mg/kg (Rattus norvegicus [2]): 78% | inhibition in vivo at 3.2 mg/kg (Rattus norvegicus [3]): 51%

IC50 [1]: 150 nM
SMILES: CCC(CC)Oc1cc(C)nc(Oc2c(C)cc(C)cc2C)c1

IC50 [1]: 9.8 nM
SMILES: CCC(CC)Oc1cc(C)nc(Oc2c(C)cc(C)cc2C)c1Br

IC50 [1]: 25 nM
SMILES: CCC(CC)Oc1cc(C)nc(Oc2c(C)cc(C)cc2C)c1N(C)C

IC50 [1]: 180 nM
SMILES: CCC(CC)Oc1c(C)c(C)nc(Oc2c(C)cc(C)cc2C)c1C

IC50 [1]: 2.6 nM
SMILES: CCC(CC)Oc1cc(C)nc(Oc2c(C)cc(Br)cc2C)c1C
inhibition in vivo at 3.2 mg/kg (Rattus norvegicus [8]): 47% | inhibition in vivo at 3.2 mg/kg (Rattus norvegicus [9]): 84%

IC50 [1]: 11 nM
SMILES: CCc1cc(C)c(Oc2nc(C)cc(OC(CC)CC)c2C)c(C)c1
inhibition in vivo at 3.2 mg/kg (Rattus norvegicus [2]): 55% | inhibition in vivo at 3.2 mg/kg (Rattus norvegicus [3]): 56%

IC50 [1]: 10 nM | pKa [4]: 4.97 | solubility [5]: 10 µg/mL (≈ 30.4 µM)
SMILES: CCC(CC)Oc1cc(C)nc(Oc2c(C)cc(C)nc2C)c1C
inhibition in vivo at 3.2 mg/kg (Rattus norvegicus [2]): 70% | inhibition in vivo at 3.2 mg/kg (Rattus norvegicus [3]): 6%

IC50 [1]: 100 nM
SMILES: Cc1cc(C)c(Oc2nc(C)cc(OC3CCOC3)c2C)c(C)c1 (stereo unspecified)

IC50 [1]: 86 nM
SMILES: CCc1cc(OC(CC)CC)c(C)c(Oc2c(C)cc(C)cc2C)n1

IC50 [1]: 20 nM
SMILES: CCOc1cc(C)c(Oc2nc(C)cc(OC(CC)CC)c2C)c(C)c1
inhibition in vivo at 3.2 mg/kg (Rattus norvegicus [8]): 43% | inhibition in vivo at 3.2 mg/kg (Rattus norvegicus [9]): 33%

IC50 [1]: 18 nM
SMILES: CCC(CC)Oc1cc(C)nc(Oc2c(C)cc(C(N)=O)cc2C)c1C
inhibition in vivo at 3.2 mg/kg (Rattus norvegicus [8]): 33% | inhibition in vivo at 3.2 mg/kg (Rattus norvegicus [9]): 15%

IC50 [1]: 12 nM
SMILES: CCC(CC)Oc1cc(C)nc(Oc2c(C)cc(I)cc2C)c1C
inhibition in vivo at 3.2 mg/kg (Rattus norvegicus [2]): 27% | inhibition in vivo at 3.2 mg/kg (Rattus norvegicus [3]): 72%

IC50 [1]: 470 nM
SMILES: CCC(CC)Oc1cc(C)nc(Oc2c(C)cc(C)cc2C)c1C(=O)OC

IC50 [1]: 9.8 nM
SMILES: CCCc1cc(C)c(Oc2nc(C)cc(OC(CC)CC)c2C)c(C)c1
inhibition in vivo at 3.2 mg/kg (Rattus norvegicus [2]): 42% | inhibition in vivo at 3.2 mg/kg (Rattus norvegicus [3]): 34%

Reference: ChEMBL document CHEMBL1143117, “Synthesis and SAR of 2-aryloxy-4-alkoxy-pyridines as potent orally active corticotropin-releasing factor 1 receptor antagonists” (J Med Chem, 2008)
